# Source: PubChem
# mIAP block – inhibitors of mouse IAP, primary screen, biochemical, luminescence, uHTS; intestinal alkaline phosphatase [Mus musculus]; purified mouse IAP, CDP-Star luminescence, 30 min; inhibition, % at 10 µM; 330,000 compounds, 0.2% hits;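 active = inhibition of at least 40% at 10 µM in the primary screen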;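 also: plate controls were DMSO with enzyme for no effect and no enzyme wells for full effect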
# bIAP inh – bovine intestinal alkaline phosphatase inhibitors, primary screen, selectivity assay for TNAP inhibitor project, biochemical, bovine IAP, CDP-star luminescence. AID 1019, 2008. inhibition, % at 20 µM. 190,000 tested, under 10 active. purified bovine IAP, 30 min;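 active = over 50% inhibition of intestinal alkaline phosphatase at 20 µM in the single-dose screen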
#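 System: Purified bovine intestinal alkaline phosphatase (IAP) enzyme | Input: IAP diluted 1/65,000,000 in the well | Also added: CDP-star chemiluminescent phosphatase substrate, 30 µM final | Dosing: 20 µM single dose | Times: Enzyme reaction for 30 min at room temperature | Detection: Luminescence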
# mIAP act – activators of mouse IAP, primary screen, biochemical, luminescence, uHTS. AID 2805, 2010. intestinal alkaline phosphatase [Mus musculus]. activation factor at 10 µM. 330,000 compounds, 0.24% hits. muIAP, CDP-Star luminescence, 30 min; stronger effect = higher value; 1 = vehicle-only enzyme signal, 0 = enzyme-free wells;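 active = activation factor of at least 2 at 20 µM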
#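 also added = chemiluminescent substrate CDP-Star | test system = mouse IAP enzyme | signal = chemiluminescence readout | compound = DMSO-dissolved test compounds | incubation = 30 min at room temperature | benchmarks = DMSO wells, no-enzyme wells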
# hIAP activ – human IAP activators, primary screen, biochemical, luminescence, uHTS; Intestinal-type alkaline phosphatase (Homo sapiens), P09923; purified human IAP, CDP-Star luminescence, 30 min; stronger effect = higher value; 1 = vehicle-only enzyme, 0 = enzyme-free background; activation factor at 10 µM; 330,000 compounds, 0.16% hits;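 active = activation factor of the enzyme at least 2-fold when tested at 20 µM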
# Target sequence (P09923 whole entry, looked up): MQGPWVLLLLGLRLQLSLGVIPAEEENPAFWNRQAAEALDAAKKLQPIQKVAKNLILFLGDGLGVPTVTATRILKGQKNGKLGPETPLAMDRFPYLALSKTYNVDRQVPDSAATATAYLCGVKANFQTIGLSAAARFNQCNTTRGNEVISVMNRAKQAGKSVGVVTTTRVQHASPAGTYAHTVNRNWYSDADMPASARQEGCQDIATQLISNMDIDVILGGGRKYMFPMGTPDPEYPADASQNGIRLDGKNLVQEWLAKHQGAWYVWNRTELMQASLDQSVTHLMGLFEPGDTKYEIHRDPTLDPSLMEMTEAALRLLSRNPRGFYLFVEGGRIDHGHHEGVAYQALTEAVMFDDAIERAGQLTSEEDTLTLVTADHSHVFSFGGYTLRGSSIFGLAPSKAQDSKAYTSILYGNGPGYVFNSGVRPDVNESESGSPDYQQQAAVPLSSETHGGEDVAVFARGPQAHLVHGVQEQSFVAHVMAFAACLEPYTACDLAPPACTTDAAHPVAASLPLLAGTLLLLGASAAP
# bIAP act – bovine intestinal alkaline phosphatase activators, primary screen, biochemical, bovine IAP, CDP-star luminescence; 200,000 compounds, 0.17% hits; purified bovine IAP, 30 min; stronger effect = higher value; fold of DMSO-control signal, blank-subtracted; alkaline phosphatase, intestinal [Bos taurus]; activation factor at 20 µM; AID 1016, 2008;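 active = activation factor of 2 or more at 20 µM, a signal rise over negative controls twice the positive control's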
# hIAP block – human IAP inhibitors, primary screen, biochemical, luminescence, uHTS | Intestinal-type alkaline phosphatase (Homo sapiens), P09923 | purified IAP, CDP-Star luminescence, 30 min | AID 2544, 2010 | inhibition, % at 10 µM | 330,000 compounds, 0.12% hits;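 active = inhibition reaching a set limit with compound at 10 µM in the primary screen, cut at about 35% in these data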;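 also: plate controls were DMSO wells with enzyme for no effect and no-enzyme buffer wells for full effect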
# hIAP act conf – human IAP activators, confirmation, biochemical, luminescence, single concentration, uHTS hits. purified IAP, CDP-Star luminescence, 30 min; stronger effect = lower value. AID 434926, 2010. shares compounds with hIAP activ. activation (%Activity, negative = activation), % at 8.3 µM. 880 compounds, 10% hits;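 active = at least twofold enzyme activation in any of six single-dose repeats, which the averaged readout prints as negative percent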
# An asterisk follows results filed as active; . = not tested or not shown. Hits are enriched below; roughly 0.79% of the tested compounds scored in any of these assays.
SMILES,mIAP block,bIAP inh,mIAP act,hIAP activ,bIAP act,hIAP block,hIAP act conf
Cc1cc(C)n(-c2nc(NCCN(C)C)c3c4c(sc3n2)COC(C)(C)C4)n1,12.2,.,0.878,1.1,.,-10.4,.
CSc1ccccc1OCc1cc(C(=O)NCCN2CCCc3ccccc32)no1,-2.1,.,1.02,1.18,.,-17.5,.
O=C(NC1CCCCC1)c1cccc(N2C(=O)CCC2=O)c1,-1.2,.,1.01,0.991,.,0.9,.
Cc1ccc2c(c1)N(CC(=O)NC1CCC(C)CC1)C(=O)c1cccnc1O2 (stereo unspecified),3.7,.,0.963,0.923,.,7.7,.
Cc1ccc(-n2nnnc2SCC(=O)Nc2ccc(N3CCN(C)CC3)cc2)c(C)c1,0.6,.,0.994,0.97,.,3.0,.
COc1cc(/C=C2\SC(=S)N(NC(=O)c3ccc(O)c(OC)c3)C2=O)ccc1O,26.4,.,0.736,0.543,.,45.7*,-49.6
O=C1CC(c2ccccc2F)c2cc3c(cc2N1)CCC3 (stereo unspecified),-16.5,2.9,1.17,3.2*,1,-219.6,-11.2
O=C(CSc1ncn[nH]1)NNC(=O)c1ccccc1,8.1,.,0.919,2.23*,.,-123.4,-23.5
COc1ccc(S(=O)(=O)N2CCN(CC(=O)c3ccc(O)c(O)c3)CC2)cc1,29.3,.,0.707,0.614,.,38.6*,-19.1
COc1ccc(C[C@H]2CN3C(=NC[C@@H]3C(C)C)N2CCNC(=O)CCC2CCCCC2)cc1,-1.6,-14.8,1.02,0.855,1.1,14.5,.
O=C(NNC(=O)c1ccccc1Br)c1ccc2nc[nH]c2c1,9.7,.,0.903,2.03*,.,-102.7,-10.5
Cc1ccc(-n2ncc3c(NNC(=O)c4ccco4)ncnc32)cc1C,6.5,.,0.935,2.48*,.,-148.1,41.4
CN(N=Nc1ccc([N+](=O)[O-])cc1)c1ccccc1,19.4,6.1,0.806,0.848,0.9,15.2,.
Cn1nc(C(=O)NNC(=O)CCOc2ccc(C(C)(C)C)cc2)c2ccccc2c1=O,3.5,.,0.965,2.15*,.,-114.5,-18.9
Cc1c(/C=N/NC(=O)c2cc(Br)ccc2O)c(=O)n(C)c(=O)n1C,2.0,.,0.98,2.15*,.,-114.5,-34.6
Cc1cc(-n2c(SCC(=O)NCCC3=CCCCC3)nc3n[nH]c(C)c3c2=N)ccc1Cl,-21.2,.,1.21,2.06*,.,-105.6,-29.5
CCn1nc(NS(=O)(=O)c2ccccc2)c2cc3ccc(C)cc3nc21,3.4,.,0.966,0.614,.,38.6*,-0.9
S=c1[nH]c2ccc(Cc3ccc4[nH]c(=S)[nH]c4c3)cc2[nH]1,4.9,.,0.951,0.844,.,15.6,.
CC(=O)Oc1c(-c2ccco2)oc2ccccc2c1=O,-2.5,-2.5,1.02,1.25,1,-25.4,.
CN(C)c1ccc(N=Nc2cccc3ccoc23)cc1,28.0,.,0.72,0.635,.,36.5*,-35.0
CCOC(=O)c1cc(CC)sc1NC(=O)CN1CCN(C(=O)c2ccco2)CC1,9.4,.,0.906,1.11,.,-10.8,.
C=CCn1c(=O)/c(=C\c2ccccn2)s/c1=C(/C#N)C(=O)NCC1CCCO1 (stereo unspecified),7.0,-6.0,0.93,0.924,1.1,7.6,.
COc1cc(CNCCSc2nnnn2C)cc(Br)c1OCc1ccccc1,-0.4,-10.0,1,1.04,1.1,-4.0,.
COc1ccc(-c2ccc(OC)cc2C(=O)O)cc1,5.1,4.2,0.949,0.641,1,35.9*,15.3
O=C(NC1CCCC1)C1CC(O)CN1C(=O)Nc1ccccc1 (stereo unspecified),1.6,.,0.984,0.839,.,16.1,.
Cn1cc(/C=C(\NC(=O)c2ccccc2Cl)C(=O)NCCCN2CCOCC2)c2ccccc21,-1.0,.,1.01,1.09,.,-8.7,.
COc1cc(/C=C2\SC(=S)N(NC(=O)c3ccncc3)C2=O)ccc1O,36.7,.,0.633,0.648,.,35.2*,-2.7
O=[N+]([O-])c1ccc(N2N=C(c3ccccc3)CC2c2ccccc2O)cc1 (stereo unspecified),19.3,.,0.807,0.624,.,37.6*,-50.3
Cc1ccc(CN2CCC(C(=O)Nc3cccc(-c4cccc(F)c4)c3)CC2)o1,-142.4,.,2.42*,2.21*,.,-121.5,2.3
CCc1c(C(=O)NNC(=S)NCCc2ccccc2)csc1C,4.8,-1.1,0.952,2.13*,1,-112.8,-25.6
